From PubChem
Hits are enriched below; roughly 2.3% of the tested compounds scored in any of these assays.
TRPC4 potent – positive allosteric modulators of TRPC4, primary screen, cell-based, mouse TRPC4beta, HEK293 mu-opioid, Fluo-4 calcium | DAMGO EC20, Fluo-4 Ca2+ flux; active compounds read high | B-score at 10 µM | 0.42% of 310,000 active | AID 2227, 2009;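 active = B-score of calcium response area above 5 SD of library B-scores, with initial fluorescence ratio within 5 SD of library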
TRPC6 inh – mouse TRPC6 channel inhibitors, primary screen, cell-based, HEK293, membrane potential dye. Short transient receptor potential channel 6 (Mus musculus), Q61143. ACh-evoked depolarization; active compounds read low. B-score at 10 µM. 1.1% of 310,000 active. AID 2553, 2010;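 active = B-score under library mean minus 3 SD, initial fluorescence not abnormally high, positive integrated signal ratio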;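 also: B-score derived from integrated fluorescence ratio over the kinetic read; more negative B-score means stronger inhibition of depolarization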
Target sequence (Q61143 whole entry, looked up): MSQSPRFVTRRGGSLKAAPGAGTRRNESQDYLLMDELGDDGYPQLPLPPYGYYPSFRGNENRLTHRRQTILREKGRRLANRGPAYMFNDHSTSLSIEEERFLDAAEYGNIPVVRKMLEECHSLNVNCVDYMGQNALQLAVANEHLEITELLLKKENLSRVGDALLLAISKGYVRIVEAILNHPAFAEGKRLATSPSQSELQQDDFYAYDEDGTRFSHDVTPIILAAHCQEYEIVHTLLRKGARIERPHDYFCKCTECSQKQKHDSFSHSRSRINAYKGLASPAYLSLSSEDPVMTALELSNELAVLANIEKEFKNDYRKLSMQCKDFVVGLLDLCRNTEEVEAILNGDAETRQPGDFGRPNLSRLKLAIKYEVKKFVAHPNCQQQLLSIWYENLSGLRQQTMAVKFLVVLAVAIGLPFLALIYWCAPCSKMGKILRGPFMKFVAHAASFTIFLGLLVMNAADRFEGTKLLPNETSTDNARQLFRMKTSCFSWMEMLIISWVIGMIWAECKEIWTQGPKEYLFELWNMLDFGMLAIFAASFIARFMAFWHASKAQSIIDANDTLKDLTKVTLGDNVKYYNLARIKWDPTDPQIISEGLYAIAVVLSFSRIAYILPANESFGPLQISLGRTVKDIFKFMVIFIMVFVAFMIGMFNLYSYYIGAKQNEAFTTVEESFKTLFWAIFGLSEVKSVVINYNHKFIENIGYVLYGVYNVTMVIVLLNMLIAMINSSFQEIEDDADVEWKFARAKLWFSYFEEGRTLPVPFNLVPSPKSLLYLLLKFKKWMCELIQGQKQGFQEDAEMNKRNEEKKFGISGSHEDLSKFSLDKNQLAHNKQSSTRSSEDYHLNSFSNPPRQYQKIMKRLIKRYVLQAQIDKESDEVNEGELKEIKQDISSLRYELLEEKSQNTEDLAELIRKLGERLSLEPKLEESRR
TRPC6 act – mouse TRPC6 channel activators, primary screen, cell-based, HEK293, membrane potential dye; Short transient receptor potential channel 6 (Mus musculus), Q61143; HEK293-TRPC6 membrane potential dye fluorescence; active compounds read high; B-score at 10 µM; 0.13% of 310,000 active;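 active = B-score of the integrated fluorescence ratio above library mean plus 3 SD, and starting fluorescence ratio within library mean plus 5 SD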;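 also: higher score means more depolarization so channel activation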
TRPC4 act – activators of mouse TRPC4 channel, primary screen, Fluo4 calcium, HEK293 TRPC4beta/mu-opioid cells. Fluo4 calcium fluorescence; active compounds read high. B-score at 10 µM. 0.49% of 310,000 active;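 active = B-score above 5 SD of library B-scores, and initial fluorescence ratio not above library mean plus 5 SD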;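 also: positive B-score marks a calcium rise read as TRPC4 activation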
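Technique: kinetic Fluo4 calcium fluorescence; Test system: TRPC4beta and mu-opioid receptor HEK293 stable cells; Measure: B-scored integrated calcium fluorescence ratio; Benchmarks: low control buffer alone, high control maximal DAMGO; Schedule: 45 min room-temperature Fluo4 loading, 110 s read.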
TRPC4 block – inhibitors of mouse TRPC4 channel, primary screen, Fluo4 calcium, HEK293 TRPC4beta/mu-opioid cells. DAMGO-evoked Fluo4 calcium flux; active compounds read low. 0.39% of 300,000 active. AID 2247, 2010. B-score at 10 µM;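 active = B-score over 3 SD under the library average, no early fluorescence shift, positive overall ratio signal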
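Signal: kinetic Fluo4 fluorescence imaging of calcium influx. Material: stable TRPC4beta/mu-opioid receptor HEK293 cells. Probe or stimulus: DAMGO in two steps, submaximal then maximal.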
TRPC4 sel inh 2 – second selectivity test of TRPC6 inhibitors: effect on mouse TRPC4; HEK293 TRPC4/MOR, membrane potential dye fluorescence; channel activated by saturating DAMGO dose; inhibition, % at 10 µM; 42% of 920 active; shares compounds with TRPC6 inh;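 active = compounds whose fluorescence signal differed from control wells by over 3 SD, either direction, in both duplicate plates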
TRPC4 spec – mouse TRPC4 modulation by TRPC6 hits, confirmation, selectivity assay for TRPC6 inhibitor project, cell-based, HEK293 TRPC4/mu-opioid, membrane potential dye | activity change, negative = inhibition, % at 10 µM | shares compounds with TRPC6 inh | 61% of 920 active | AID 2777, 2010 | membrane potential fluorescence;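 active = rise or fall in signal beyond 3 SD of buffer-only wells in both replicate plates, either sign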;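 also: integrated kinetic ratio of fluorescence range over baseline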
HEK293 MPD ctr 2-1 – nonspecific membrane potential effects, parental HEK293, confirmation, counter-screen for TRPC6 inhibitor project, cell-based, second counter screen | AID 2779, 2010 | parental HEK293 membrane potential dye fluorescence; maximal acetylcholine challenge after compound addition | 31% of 920 active | shares compounds with TRPC6 inh | signal change vs control, % at 10 µM;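 active = membrane potential signal moving either way by over 3 SD of the maximum-effect control, in both duplicate plates, meaning non-specific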
HEK293 MPD ctr-1 – membrane potential modulation in parental HEK293, confirmation, counter-screen for TRPC6 inhibitor project, cell-based; shares compounds with TRPC6 inh; parental HEK293 membrane potential dye fluorescence; membrane potential signal change, % at 10 µM; 60% of 920 active; AID 2780, 2010;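 active = membrane potential signal shifting up or down by more than 3 SD of buffer-only wells, on both duplicate plates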
HEK293 MPD ctr-2 – parental HEK293 membrane potential modulation, confirmation, counter-screen for TRPC6 modulator project, cell-based; shares compounds with TRPC6 inh; membrane potential dye fluorescence; membrane potential signal change, % at 10 µM; 51% of 2,400 active; AID 488924, 2010;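 active = membrane potential signal moves up or down beyond 5 SD from buffer-only wells, on both duplicate plates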
HEK293 MPD ctr 2-2 – second check of TRPC6 modulator effects in parental HEK293 cells; shares compounds with TRPC6 inh; membrane potential dye fluorescence; after compound, maximal acetylcholine stimulation; inhibition, % at 10 µM; 14% of 2,400 active; AID 488926;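 active = membrane potential signal drops by more than 5 SD from the mean control signal, in both duplicate plates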
TRPC4/MOR mod – TRPC4 modulation by TRPC6 hit compounds, confirmation, selectivity assay for TRPC6 modulator project, cell-based, HEK293 TRPC4/mu-opioid, membrane potential dye, mouse; shares compounds with TRPC6 inh; membrane potential fluorescence; percent change from control (negative = decrease, positive = increase), % at 10 µM; 69% of 2,400 active; AID 488927, 2010;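 active = membrane potential signal moved up or down beyond 5 SD of buffer control wells, in both duplicate plates, actives on both sides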
TRPC4 ctr inh 2 – second selectivity test of TRPC6 modulators against mouse TRPC4; shares compounds with TRPC6 inh; HEK293 TRPC4/mu-opioid, membrane potential dye fluorescence; stimulated with maximal-effect DAMGO; inhibition, % at 10 µM; 55% of 2,400 active; AID 488928;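 active = drop in membrane potential signal beyond 5 SD of the control wells in both duplicate plates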;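 also: TRPC4 counter screen for TRPC6 hits run under conditions tuned for TRPC6 not TRPC4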
TRPC6 inh conf – mouse TRPC6 channel inhibitors, confirmation, HEK293 cells, membrane potential dye, duplicate; shares compounds with TRPC6 inh; ACh-evoked depolarization; inhibition, % at 10 µM; 43% of 3,300 active; AID 488960, 2010;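 active = fluorescence ratio falls more than 5 SD below the full-stimulation control mean, in both duplicate runs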;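 also: integrated fluorescence ratio of peak minus minimum over baseline after agonist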
TRPC6 act conf – mouse TRPC6 channel activators, confirmation, HEK293 cells, membrane potential dye, duplicate; shares compounds with TRPC6 inh; activation, % at 10 µM; 11% of 2,800 active; HEK293-TRPC6 membrane potential dye fluorescence, FDSS;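 active = ratio signal rise beyond 5 SD above unstimulated control wells' mean, seen in both duplicate runs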
Of the large screens only hits and unclear results are named; the others gave an inactive call (follow-up assays come after a bar, where shown).

COc1ccc(/C=C/c2onc(C)c2S(=O)(=O)N2CCC(C(=O)N3CCC(C)CC3)CC2)cc1	none
Cc1nc2ccccc2n1S(=O)(=O)c1ccc(F)cc1	none
COc1ccc(OC)c(Nc2cc(C)nc3ccc(C)cc23)c1	TRPC6 inh -7.5, TRPC4 block -6 | TRPC4 sel inh 2 52% | TRPC4 spec -15% | HEK293 MPD ctr 2-1 inactive | HEK293 MPD ctr-1 -239% | TRPC6 inh conf 67% | TRPC6 act conf inactive
COc1ccccc1Nc1cc(C(=O)NCCCN2CCOCC2)c2ccccc2n1	none
COc1cccc(C2c3c(C)nn(-c4ccc([N+](=O)[O-])cc4)c3N=C3C(=O)Nc4ccccc4N32)c1 (stereo not drawn)	TRPC6 inh -5.7 | HEK293 MPD ctr-2 inactive | HEK293 MPD ctr 2-2 inactive | TRPC4/MOR mod inactive | TRPC4 ctr inh 2 54% | TRPC6 inh conf inactive | TRPC6 act conf inactive
CN(CC(=O)Nc1ccc(F)cc1)C(=O)CCc1ccccc1	none
O=C(/C=C/c1ccco1)NCC(=O)N/N=C/c1ccc([N+](=O)[O-])cc1	none
Cc1ccc(C)c(S(=O)(=O)N2CCN(C(=O)c3cc(S(=O)(=O)NCc4ccccc4)ccc3C)CC2)c1	none
O=C(Nc1cccc(CNCCc2c[nH]c3ccccc23)c1)c1ccccc1Cl	TRPC6 inh -6.5 | HEK293 MPD ctr-2 inactive | HEK293 MPD ctr 2-2 inactive | TRPC4/MOR mod -15% | TRPC4 ctr inh 2 80% | TRPC6 inh conf 55% | TRPC6 act conf inactive
Cc1ccc(O)c([C@H](CCN(C(C)C)C(C)C)c2ccccc2)c1	TRPC6 inh -6.2 | HEK293 MPD ctr-2 174% | HEK293 MPD ctr 2-2 96% | TRPC4/MOR mod 33% | TRPC4 ctr inh 2 41% | TRPC6 inh conf 87%
O=C(N/N=C/c1ccccn1)c1ccc([N+](=O)[O-])cc1Cl	none
c1ccc(CN2CCN(Cc3nnc(-c4ccccc4)o3)CC2)cc1	TRPC6 inh -5.6 | HEK293 MPD ctr-2 inactive | HEK293 MPD ctr 2-2 66% | TRPC4/MOR mod 11% | TRPC4 ctr inh 2 inactive | TRPC6 inh conf 64%
O=C(NC1CCCC1)C(c1ccccc1)N(Cc1cccnc1)C(=O)Cc1cccs1 (stereo not drawn)	TRPC6 inh -6.1 | HEK293 MPD ctr-2 194% | HEK293 MPD ctr 2-2 inactive | TRPC4/MOR mod 50% | TRPC4 ctr inh 2 inactive | TRPC6 inh conf inactive
COc1ccc(C(=O)C2CCCN(Cc3cccn3-c3nccs3)C2)cc1F (stereo not drawn)	none
CCCCn1c(N)c(N(CC(C)C)C(=O)C2CCN(S(=O)(=O)c3ccc(Cl)cc3)CC2)c(=O)[nH]c1=O	none
COc1ccccc1CSc1nc2c(c(=O)n(C)c(=O)n2C)n1C	none
CCOC(=O)/C(=N\Nc1ccc(C(C)=O)cc1)c1csc(Nc2ccccc2)n1	none
COc1cccc(Cn2c(Oc3cccc(C)c3)nc3c2c(=O)n(C)c(=O)n3C)c1	none
c1ccc(Cc2c[nH]c3ccccc23)cc1	TRPC4 block -5
COCCNC(=O)CCSc1nc(-c2ccc(OC)cc2)cc(C(F)(F)F)n1	TRPC6 inh -5.6 | HEK293 MPD ctr-2 inactive | HEK293 MPD ctr 2-2 inactive | TRPC4/MOR mod inactive | TRPC4 ctr inh 2 inactive | TRPC6 inh conf inactive | TRPC6 act conf inactive
C=CC[n+]1c(/C=C/c2ccc(OC(C)=O)c(OC)c2)ccc2ccccc21	TRPC6 inh -8 | HEK293 MPD ctr-2 -301% | HEK293 MPD ctr 2-2 90% | TRPC4/MOR mod -57% | TRPC4 ctr inh 2 65% | TRPC6 inh conf 64% | TRPC6 act conf inactive
Cc1cccn2c(=O)c3cc(C(=O)NC(C)C)c(=N)n(Cc4ccncc4)c3nc12	TRPC6 inh -7.6 | TRPC4 sel inh 2 72% | TRPC4 spec -19% | HEK293 MPD ctr 2-1 -16% | HEK293 MPD ctr-1 -304% | TRPC6 inh conf 76% | TRPC6 act conf inactive
CN(Cc1ccco1)C(=O)Cn1cc(S(=O)(=O)N2CCCC2)c(S(=O)(=O)N2CCCC2)c1	none
Cc1ccc(S(=O)(=O)N2CCC(C(=O)OCC(=O)N(CC(C)C)C3CCS(=O)(=O)C3)CC2)cc1C (stereo not drawn)	none
Cc1ccc(C(OCC(C)(C)C[N+](C)(C)C)c2ccccc2)cc1 (stereo not drawn)	TRPC6 inh -8.08 | TRPC4 sel inh 2 inactive | TRPC4 spec inactive | HEK293 MPD ctr 2-1 19.0% | HEK293 MPD ctr-1 inactive | TRPC6 inh conf inactive | TRPC6 act conf inactive
